Source: ChEMBL document CHEMBL1139013, “Synthesis and biological evaluation of novel 9-substituted-8-hydroxyadenine derivatives as potent interferon inducers” (J Med Chem, 2006)

How the values were obtained:
Cynomolgus monkey [1] = assay: Induction of IFN in cynomolgus monkey at 0.1 mg/kg, po; type: functional, Macaca fascicularis
Mustela putorius furo [2] = assay: Emetic activities in ferret at 3 mg/kg, po; type: organism-based; parameters: dose 3 mg/kg, route oral; details: in vivo
Outline: (§1)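 Oral dosing of male ferrets (4 months old) with compound in 0.5% sodium carboxymethyl cellulose vehicle; doses 0.3-30 mg/kg, 5 animals per group. Animals housed singly, video-recorded continuously for 6 h. Tapes scored afterwards for presence or absence of vomiting; reported as number vomiting per group.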

Cynomolgus monkey [3] = assay: Induction of IFN in cynomolgus monkey at 1 mg/kg, po; type: functional, Macaca fascicularis
Splenocyte [4] = assay: Induction of IFN in C3H/HeJ mouse splenocytes at 10 nM; type: functional
Outline: (§2)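 Mouse splenocytes are suspended at 2 × 10⁶ cells/mL in MEM with 5% fetal calf serum, penicillin and streptomycin. They are mixed 1:1 with compound (DMSO stock diluted 500-fold in medium) and cultured 18 h at 37 °C in 5% CO₂. Supernatants are filter-sterilized and stored at -80 °C. IFN (IU/mL) is measured by L929/vesicular stomatitis virus bioassay.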

Mustela putorius furo [5] = assay: Emetic activities in ferret at 0.3 mg/kg, po; type: organism-based; parameters: dose 0.3 mg/kg, route oral; details: in vivo; outline: as §1
Splenocyte [6] = assay: Induction of IFN in C3H/HeJ mouse splenocytes at 30 nM; type: functional; outline: as §2
Splenocyte [7] = assay: Induction of IFN in C3H/HeJ mouse splenocytes at 100 nM; type: functional; outline: as §2
Splenocyte [8] = assay: Induction of IFN in C3H/HeJ mouse splenocytes at 3 nM; type: functional; outline: as §2
Mustela putorius furo [9] = assay: Emetic activities in ferret at 30 mg/kg, po; type: organism-based; parameters: dose 30 mg/kg, route oral; details: in vivo; outline: as §1
Mus musculus [10] = assay: Induction of IFN in BALB/c mice at 0.1 mg/kg, po; type: functional
Cynomolgus monkey [11] = assay: Induction of IFN in cynomolgus monkey at 0.3 mg/kg, po; type: functional, Macaca fascicularis
[12] = Cmax in ferret at 3 mg/kg, po; type: ADME, organism-based, Mustela putorius furo; parameters: dose 3 mg/kg, route oral; details: in vivo
Outline: (§3)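 Male ferrets, 4 months old, dosed orally with compound suspended in 0.5% sodium carboxymethyl cellulose. Blood (0.5 mL) drawn from jugular vein; serum separated at 1630g, 10 min, 4 °C, stored at -20 °C. Compound concentration measured by HPLC; maximum concentration reported in ng/mL.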

Mus musculus [13] = assay: Induction of IFN in BALB/c mice at 0.3 mg/kg, po; type: functional
[14] = Cmax in ferret at 30 mg/kg, po; type: ADME, organism-based, Mustela putorius furo; parameters: dose 30 mg/kg, route oral; details: in vivo; outline: as §3
Splenocyte [15] = assay: Induction of IFN in C3H/HeJ mouse splenocytes at 1 nM; type: functional; outline: as §2

Structure (SMILES)	Activity (Cynomolgus monkey [1]) [IU/ml]	Activity (Mustela putorius furo [2])	Activity (Cynomolgus monkey [3]) [IU/ml]	Activity (Splenocyte [4]) [IU/ml]	Activity (Mustela putorius furo [5])	Activity (Splenocyte [6]) [IU/ml]	Activity (Splenocyte [7]) [IU/ml]	Activity (Splenocyte [8]) [IU/ml]	Activity (Mustela putorius furo [9])	Activity (Mus musculus [10]) [IU/ml]	Activity (Cynomolgus monkey [11]) [IU/ml]	Cmax [12] [ng/mL]	Activity (Mus musculus [13]) [IU/ml]	Cmax [14] [ng/mL]	Activity (Splenocyte [15]) [IU/ml]
CCCCNc1nc(N)c2nc(O)n(Cc3ccc(Cl)nc3)c2n1	0	Not Active	3602	6.8	Not Active	2.6	1.5	5.6	Not Active	811	19	20.1	1826	275	<0.5
CCCCNc1nc(N)c2nc(O)n(Cc3ccc(C)nc3)c2n1	121	Not Active	34810	7.8	Not Active	3.7	1.4	4.4	Not Active	393	591	20.8	1891	1020	<0.5
CCCCNc1nc(N)c2nc(O)n(Cc3ccc(OC)nc3)c2n1	3	Not Active	17422	13.4	Not Active	3	1	8.2	Not Active	375	244	109	1920	1200	<0.5
